Test results reported in ChEMBL document CHEMBL4130501 (Eur J Med Chem, 2017).
Activity calls are given as the source filed them. The calls are words filed in the database; no cut-off is given here.

Experiments:
[1] = Metal chelating activity against Cupric ions assessed as induction of isosbestic shift of maximum absorption upon addition of CuCl2 at 10 uM incubated for 30 mins UV-Vis spectrophotometry
[2] = Inhibition of AChE (unknown origin) at 500 nM pre-incubated for 20 mins before acetylthiocholine iodide substrate addition by Ellman reagent based spectrophotometry; details: Homo sapiens
Procedure, shortened: (§1)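 Cholinesterase inhibition was tested with the compound at 500 nM and reported as percent inhibition, mean ± SEM.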

[3] = biological target: Amyloid-beta precursor protein (Homo sapiens) (UniProt P05067); experiment: Inhibition of self-induced amyloid beta (1 to 42) (unknown origin) aggregation at 10 uM after 24 hrs by thioflavin T-based fluorometric assay relative to control
Procedure, shortened: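 Self-mediated Aβ1-42 aggregation was followed by thioflavin-T fluorescence with 10 µM inhibitor present. Percent inhibition was reported as mean ± SEM.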

HT-22 [4] = experiment: Neuroprotective activity against glutamate-induced cytotoxicity in mouse HT22 cells assessed as increase cell viability at 30 uM pre-incubated for 30 mins before glutamate stimulation for 24 hrs by MTT assay; assay type: functional, cell-based
Procedure, shortened: (§2)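 HT22 cells were pretreated for 30 min with compounds at 3, 10 or 30 µM, then exposed to […] glutamate for 24 h. Viability was read by MTT (n = 3) and compared against the glutamate-only group and the control.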

[5] = Permeability at 100 ug/ml incubated for 10 hrs by PAMPA method; assay type: ADME; details: read-out: Peff
Procedure, shortened: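 Passive BBB permeation was measured by PAMPA-BBB through an artificial lipid membrane, with Pe given in 10^-6 cm s^-1. Classification: Pe > 4.7 is CNS+, 4.7 to 1.8 is uncertain, and Pe < 1.8 is CNS−.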

Cholinesterase [6] = biological target: T1, Cholinesterase (Homo sapiens, UniProt P06276); experiment: Inhibition of BuChE (unknown origin) at 500 nM pre-incubated for 20 mins before S-Butyrylthiocholine iodide substrate addition by Ellman reagent based spectrophotometry; procedure, shortened: as §1
HT-22 [7] = experiment: Cytotoxicity in mouse HT22 cells assessed as reduction in cell viability at 30 to 100 uM incubated for 24 hrs by MTT assay; assay type: cell-based; details: ht-22, 24 h
Procedure, shortened: (§3)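 Mouse HT22 cells were exposed to compounds at 30, 50 and 100 µM for 24 h. Viability was read by colorimetric MTT assay and compared with untreated control cells (n = 3).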

[8] = Antioxidant activity assessed as DPPH radical scavenging activity incubated for 60 mins under dark condition by spectrophotometry; assay type: functional
Procedure, shortened: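 DPPH radical scavenging was measured, and the IC50 was taken as the compound concentration giving 50% scavenging.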

Cholinesterase [9] = biological target: T1, Cholinesterase; experiment: Inhibition of BuChE (unknown origin) pre-incubated for 20 mins before S-Butyrylthiocholine iodide substrate addition by Ellman reagent based spectrophotometry
HT-22 [10] = experiment: Cytotoxicity in mouse HT22 cells assessed as reduction in cell viability at 30 uM incubated for 24 hrs by MTT assay; assay type: cell-based; details: ht-22, 24 h; procedure, shortened: as §3
HT-22 [11] = experiment: Neuroprotective activity against glutamate-induced cytotoxicity in mouse HT22 cells assessed as increase cell viability at 10 uM pre-incubated for 30 mins before glutamate stimulation for 24 hrs by MTT assay; assay type: functional, cell-based; procedure, shortened: as §2
HT-22 [12] = experiment: Neuroprotective activity against glutamate-induced cytotoxicity in mouse HT22 cells assessed as increase cell viability at 3 to 30 uM pre-incubated for 30 mins before glutamate stimulation for 24 hrs by MTT assay; assay type: functional, cell-based; procedure, shortened: as §2
HT-22 [13] = experiment: Cytotoxicity in mouse HT22 cells assessed as reduction in cell viability at 100 uM incubated for 24 hrs by MTT assay; assay type: cell-based; details: ht-22, 24 h; procedure, shortened: as §3

T1 sequence (P06276 whole entry): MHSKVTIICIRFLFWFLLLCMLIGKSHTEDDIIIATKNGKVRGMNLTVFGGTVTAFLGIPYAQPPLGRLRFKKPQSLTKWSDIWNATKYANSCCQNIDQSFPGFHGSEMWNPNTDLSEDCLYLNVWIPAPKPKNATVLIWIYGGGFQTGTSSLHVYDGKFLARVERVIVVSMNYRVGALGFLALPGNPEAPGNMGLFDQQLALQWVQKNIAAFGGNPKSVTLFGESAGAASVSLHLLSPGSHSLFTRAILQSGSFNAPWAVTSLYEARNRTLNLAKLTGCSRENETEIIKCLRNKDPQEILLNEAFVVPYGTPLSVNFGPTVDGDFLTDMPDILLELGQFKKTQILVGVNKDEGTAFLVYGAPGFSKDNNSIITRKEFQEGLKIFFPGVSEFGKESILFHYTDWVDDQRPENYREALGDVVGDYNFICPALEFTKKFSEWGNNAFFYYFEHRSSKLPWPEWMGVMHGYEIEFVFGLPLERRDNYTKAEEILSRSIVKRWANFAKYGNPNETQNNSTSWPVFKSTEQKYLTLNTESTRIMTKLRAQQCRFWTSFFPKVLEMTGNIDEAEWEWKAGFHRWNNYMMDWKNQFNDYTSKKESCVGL
Amyloid-beta precursor protein (Homo sapiens), sequence (P05067 whole entry): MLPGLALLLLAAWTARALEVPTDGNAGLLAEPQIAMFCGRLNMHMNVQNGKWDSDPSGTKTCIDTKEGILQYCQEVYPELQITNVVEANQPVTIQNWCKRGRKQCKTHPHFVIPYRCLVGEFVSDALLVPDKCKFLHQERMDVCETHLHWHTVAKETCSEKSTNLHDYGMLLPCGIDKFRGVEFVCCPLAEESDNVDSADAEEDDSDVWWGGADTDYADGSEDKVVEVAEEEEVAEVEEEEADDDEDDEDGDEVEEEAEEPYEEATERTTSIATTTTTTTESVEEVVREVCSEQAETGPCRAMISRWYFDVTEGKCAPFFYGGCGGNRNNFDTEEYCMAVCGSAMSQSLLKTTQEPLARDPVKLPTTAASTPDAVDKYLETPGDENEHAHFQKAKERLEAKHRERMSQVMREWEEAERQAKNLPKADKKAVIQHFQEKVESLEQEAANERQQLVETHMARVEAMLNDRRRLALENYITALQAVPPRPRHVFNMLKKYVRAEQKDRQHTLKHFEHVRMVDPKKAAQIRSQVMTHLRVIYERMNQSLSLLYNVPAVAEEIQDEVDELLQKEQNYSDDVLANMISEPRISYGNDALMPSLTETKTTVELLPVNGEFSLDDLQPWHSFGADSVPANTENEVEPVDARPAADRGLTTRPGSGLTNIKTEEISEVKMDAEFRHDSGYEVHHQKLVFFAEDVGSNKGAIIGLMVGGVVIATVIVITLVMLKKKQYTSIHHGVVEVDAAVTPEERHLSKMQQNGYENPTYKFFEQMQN

SMILES	Activity [1]	inhibition [2]	inhibition [3]	Activity (HT-22 [4])	Papp at 10 h, 100 ug/ml [5]	inhibition (Cholinesterase [6])	Activity (HT-22 [7])	IC50 [8]	IC50 (Cholinesterase [9])	Activity (HT-22 [10])	Activity (HT-22 [11])	Activity (HT-22 [12])	Activity (HT-22 [13])
CCN(C)C(=O)Oc1cccc(CNC(=O)c2cc(O)c(O)c(O)c2)c1	Active	5.53%	51.8%	Active	4.86 ×10⁻⁶ cm/s	2.39%	Non-Toxic	12.9 µM					
Cc1c(C)c2c(c(C)c1O)CCC(C)(C(=O)O)O2 (stereo unspecified) [TROLOX]								23.5 µM					
CCN(C)C(=O)Oc1cccc(CNC(=O)c2cc(=O)c3ccccc3o2)c1		12.7%	55.2%			37.1%		> 100 µM	0.65 µM	Toxic	Active		
CCN(C)C(=O)Oc1cccc(NC(=O)c2cc(=O)c3ccccc3o2)c1		9.03%	63.8%			53.8%	Toxic	> 100 µM	0.507 µM			inactive	
CCN(C)C(=O)Oc1cccc(CCNC(=O)c2cc(O)c(O)c(O)c2)c1	Active	3.48%	27.1%		5.14 ×10⁻⁶ cm/s	58.8%		11.7 µM	0.452 µM			inactive	Toxic
CCN(C)C(=O)Oc1cccc(NC(=O)CCCCC2CCSS2)c1 (stereo unspecified)	Active	0.51%	46.3%	inactive	10.3 ×10⁻⁶ cm/s	77.4%	Non-Toxic	4.53 µM	0.356 µM				
CCN(C)C(=O)Oc1cccc([C@H](C)N(C)C)c1 [RIVASTIGMINE]		1.92%			16.3 ×10⁻⁶ cm/s	30.1%							
CCN(C)C(=O)Oc1cccc(CNC(=O)CCCCC2CCSS2)c1 (stereo unspecified)	Active	3.66%	51.8%	inactive	27.8 ×10⁻⁶ cm/s	77.3%	Non-Toxic	4.3 µM	0.378 µM				
CCN(C)C(=O)Oc1cccc(CCNC(=O)CCCCC2CCSS2)c1 (stereo unspecified)		-1.48%	49.8%	inactive	12.1 ×10⁻⁶ cm/s	76.7%	Non-Toxic	4.88 µM	0.34 µM				
CCN(C)C(=O)Oc1cccc(NC(=O)c2cc(O)c(O)c(O)c2)c1	Active	23.6%	47.3%		3.08 ×10⁻⁶ cm/s	7.98%		10.6 µM			Active		Toxic
CCN(C)C(=O)Oc1cccc(CCNC(=O)c2cc(=O)c3ccccc3o2)c1		22.1%	67.4%			49.1%	Toxic	> 100 µM	0.511 µM			inactive	
